Test results reported in ChEMBL document CHEMBL1125634, “Triazolobenzo- and triazolothienodiazepines as potent antagonists of platelet activating factor” (J Med Chem, 1991).
Activity calls are given as the source filed them. The rule behind the calls is not given here.

Tests used:
Cavia porcellus [1] = assay: Inhibition of PAF-induced bronchoconstriction in guinea pig after oral administration after two-hour pretreatment time; type: functional; conditions: read-out: ID50 (the source's name)
In short: (§1)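 Guinea pigs dosed orally with drug or vehicle 2 h before iv PAF challenge (1 µg/kg, maximal constrictory dose). Propranolol given 5 min before PAF, succinylcholine (1.2 mg/kg iv) to stop breathing, animals ventilated. Read-out is tracheal pressure change, averaged over 3 control and 3 treated animals.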

Cavia porcellus [2] = assay: Inhibition of PAF-induced bronchoconstriction in guinea pig after oral administration after two-hour pretreatment time; No significant inhibition at 1 mg/kg; type: functional, organism-based; design: dose 1 mg/kg
Cavia porcellus [3] = assay: Inhibitory activity at 0.03 mg/kg was determined against PAF-induced bronchoconstriction in guinea pig; type: functional
In short: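 Duration-of-action test: single 0.03 mg/kg oral dose given 24 h before iv PAF challenge (1 µg/kg) in ventilated, paralysed guinea pigs. Percent inhibition of the tracheal pressure rise versus vehicle controls. Values are means ± SEM.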

Cavia porcellus [4] = assay: Compound was measured by using PAF-induced Bronchoconstriction assay in the guinea pig after administration orally after two-hour pretreatment time; type: functional; conditions: po, read-out: ID50 (the source's name); in short: as §1
Cavia porcellus [5] = assay: Inhibition of PAF-induced bronchoconstriction in the guinea pig after administration (1 mg/kg) intravenously at two-hourpretreatment time; type: functional
Cavia porcellus [6] = assay: Inhibition of PAF-induced bronchoconstriction in the guinea pig after intravenous administration after one-minute pretreatment time; No significant inhibition at 1 mg/kg; type: functional, organism-based; design: dose 1 mg/kg
Canis familiaris = species: Canis familiaris; assay: PAF-antagonist activity in dog platelets by PAF-binding assay; No significant inhibition at 1000 nM; type: functional, Canis lupus familiaris
[7] = PAF-antagonist activity determined in dog platelets by PAF-binding assay

Structure (SMILES)	ED50 (Cavia porcellus [1])	further results
Cc1nnc2n1-c1sc(C#CCn3c4c(c5cc(Cl)ccc53)CCCCC4)cc1C(c1ccccc1Cl)=NC2	0.3 mg/kg	–
Cc1nnc2n1-c1sc(C#CCn3c(=O)c4cc(Cl)ccc4c4ccc(Cl)cc43)cc1C(c1ccccc1Cl)=NC2	0.03 mg/kg	–
Cc1nnc2n1-c1sc(I)cc1C(c1cc([N+](=O)[O-])ccc1Cl)=NC2	–	ID50 (Cavia porcellus [2]): inactive
Cc1nnc2n1-c1ccc(C#CCN3C(=O)CCc4ccccc43)cc1C(c1ccccc1F)=N[C@H]2C	0.1 mg/kg	–
O=c1c2ccccc2c2ccccc2n1CC#Cc1cc2c(s1)-n1c(CO)nnc1CN=C2c1ccccc1Cl	0.3 mg/kg	–
Cc1nnc2n1-c1sc(C#CCn3c(=O)c4ccccc4c4ccccc43)cc1C(c1ccccc1Cl)=NC2	0.01 mg/kg	inhibition in vivo at 0.03 mg/kg (Cavia porcellus [3]): 75%
Cc1nnc2n1-c1sc(CCC(=O)N3CCOCC3)cc1C(c1ccccc1Cl)=NC2 [APAFANT]	1.2 mg/kg	–
Cc1nnc2n1-c1sc(C#CCn3c(=O)n(C)c(=O)c4ccccc43)cc1C(c1ccccc1Cl)=NC2	0.02 mg/kg	–
Cc1nnc2n1-c1sc(C#CCN3C(=O)CCc4ccccc43)cc1C(c1cc([N+](=O)[O-])ccc1Cl)=NC2	–	ID50 (Cavia porcellus [2]): inactive
Cc1nnc2n1-c1sc(C#CCn3ccc4ccccc4c3=O)cc1C(c1ccccc1Cl)=NC2	0.03 mg/kg	–
Cc1nnc2n1-c1sc(C#CCn3c(=O)n(-c4ccccc4)c4ccccc43)cc1C(c1ccccc1Cl)=NC2	0.02 mg/kg	–
Cc1nnc2n1-c1ccc(C#CCN3C(=O)c4ccccc4C3=O)cc1C(c1ccccc1F)=NC2	0.5 mg/kg	–
Cc1nnc2n1-c1sc(C#CCn3c4ccccc4c(=O)c4ccccc43)cc1C(c1ccccc1Cl)=NC2	0.02 mg/kg	–
Cc1nnc2n1-c1sc(C#CCn3c4ccccc4c4ccccc43)cc1C(c1ccccc1Cl)=NC2	0.02 mg/kg	–
Cc1nnc2n1-c1sc(C#CCn3c(=O)n(C)c4ccccc43)cc1C(c1ccccc1Cl)=NC2	0.04 mg/kg	–
Cc1nnc2n1-c1ccc(C#CCCN3C(=O)c4ccccc4C3=O)cc1C(c1ccccc1F)=NC2	0.3 mg/kg	–
C=C=Cn1c(=O)n(CC#Cc2cc3c(s2)-n2c(C)nnc2CN=C3c2ccccc2Cl)c2ccccc21	0.03 mg/kg	–
Cc1nnc2n1-c1sc(C#CCN3C(=O)c4cccc5cccc(c45)C3=O)cc1C(c1ccccc1Cl)=NC2	0.03 mg/kg	–
Cc1nnc2n1-c1sc(C#CCn3c(O)nc4ccccc43)cc1C(c1ccccc1Cl)=NC2	0.2 mg/kg	–

Structure (SMILES)	ED50 (Cavia porcellus [1])	further results
Cc1nnc2n1-c1sc(C#CCN3C(=O)Cn4ccc5c(Cl)ccc3c54)cc1C(c1ccccc1Cl)=NC2	0.003 mg/kg	inhibition in vivo at 0.03 mg/kg (Cavia porcellus [3]): 0%
Cc1nnc2n1-c1sc(C#CCn3c(=O)n(CCN(C)C)c(=O)c4ccccc43)cc1C(c1ccccc1Cl)=NC2	0.3 mg/kg	–
Cc1nnc2n1-c1sc(C#CCn3c(=O)c4ccccc4c4ccccc4c3=O)cc1C(c1ccccc1Cl)=NC2	0.02 mg/kg	–
Cc1nnc2n1-c1sc(C#CCN3C(=O)CCc4ccc(Cl)cc43)cc1C(c1ccccc1Cl)=NC2	0.1 mg/kg	–
Cc1nnc2n1-c1sc(I)cc1C(c1ccccc1Cl)=NC2C (configuration not stated)	–	ID50 (Cavia porcellus [2]): inactive
Cc1nnc2n1-c1sc(C#CCN3C(=O)CCc4cc(Cl)cc(Cl)c43)cc1C(c1ccccc1Cl)=NC2	0.02 mg/kg	–
Cc1nnc2n1-c1sc(C#CCN3Cc4cccc5cccc(c45)C3=O)cc1C(c1ccccc1Cl)=NC2	–	inhibition in vivo at 0.03 mg/kg (Cavia porcellus [3]): 60%
Cc1nnc2n1-c1sc(C#CCN3C(=O)COc4ccccc43)cc1C(c1ccccc1Cl)=NC2	0.02 mg/kg	–
COc1cc2c(cc1OC)C(=O)N(CC#Cc1cc3c(s1)-n1c(C)nnc1CN=C3c1ccccc1Cl)CC2	0.05 mg/kg	–
Cc1nnc2n1-c1sc(C#CCN3C(=O)NCc4ccccc43)cc1C(c1ccccc1Cl)=NC2	0.05 mg/kg	–
Cc1nnc2n1-c1sc(C#CCN3C(=O)CCc4ccccc43)cc1C(c1ccccc1Cl)=NC2	–	ED50 (Cavia porcellus [4]): 0.02 mg/kg
Cc1nnc2n1-c1sc(C#CCN3C(=O)c4cccc5cccc3c45)cc1C(c1ccccc1Cl)=NC2	0.04 mg/kg	–
CCc1nnc2n1-c1ccc(C#CCN3C(=O)c4ccccc4C3=O)cc1C(c1ccccc1F)=NC2	–	Inhibition (Cavia porcellus [5]): 30%
Cc1nnc2n1-c1sc(C#CCOc3cccnc3)cc1C(c1ccccc1Cl)=NC2	0.2 mg/kg	–
Cc1nnc2n1-c1sc(C#CCn3c(=O)c4ccccc4c(=O)c4ccccc43)cc1C(c1ccccc1Cl)=NC2	0.03 mg/kg	–
Cc1nnc2n1-c1sc(C#CCN3C(=O)OCc4ccccc43)cc1C(c1ccccc1Cl)=NC2	0.08 mg/kg	–
Cc1nnc2n1-c1sc(I)cc1C(c1ccccc1Cl)=NC2	–	ID50 (Cavia porcellus [2]): inactive
Cc1nnc2n1-c1sc(C#CCN3C(=O)CC(C)(C)c4ccccc43)cc1C(c1ccccc1Cl)=NC2	0.03 mg/kg	–
Cc1nnc2n1-c1sc(C#CCn3c(=O)c4ccccc4c4ccccc43)cc1C(c1ccccc1Cl)NC2=O (configuration not stated)	–	ID50 (Cavia porcellus [2]): inactive; ID50 (Cavia porcellus [6]): inactive

Structure (SMILES)	ED50 (Cavia porcellus [1])	further results
Cc1nnc2n1-c1sc(C#CCn3c(=O)n(CCN(C)C)c4ccccc43)cc1C(c1ccccc1Cl)=NC2	0.2 mg/kg	–
Cc1nnc2n1-c1sc(C#CCN3CCc4ccccc4C3=O)cc1C(c1ccccc1Cl)=NC2	0.03 mg/kg	–
Cc1nnc2n1-c1sc(C#CCn3c(=O)ccc4ccccc43)cc1C(c1ccccc1Cl)=NC2	0.02 mg/kg	–
Cc1nnc2n1-c1sc(C#CCn3c4c(c5cc(Cl)ccc53)CCCC4)cc1C(c1ccccc1Cl)=NC2	0.04 mg/kg	–
Cc1nnc2n1-c1sc(C#CCn3c4c(c5ccccc53)CCCCC4)cc1C(c1ccccc1Cl)=NC2	0.004 mg/kg	inhibition in vivo at 0.03 mg/kg (Cavia porcellus [3]): 8%
Cc1nnc2n1-c1sc(C#CCn3cnc4ccccc43)cc1C(c1ccccc1Cl)=NC2	0.1 mg/kg	–
Cc1nnc2n1-c1sc(C#CCC34CCCc5cccc(c53)NC4=O)cc1C(c1ccccc1Cl)=NC2 (configuration not stated)	0.3 mg/kg	–
Cc1nnc2n1-c1ccc(C#CCN3C(=O)CCc4ccccc43)cc1C(c1ccccc1F)=NC2	0.4 mg/kg	–
Cc1nnc2n1-c1sc(C#CCN3C(=O)COc4ccc(Cl)cc43)cc1C(c1ccccc1Cl)=NC2	0.05 mg/kg	–
Cc1nnc2n1-c1sc(C#CCn3c(=O)c4ccccc4c4ccccc43)cc1C(c1ccccc1Cl)=NC2C (configuration not stated)	0.03 mg/kg	–
Cc1nnc2n1-c1sc(C#CCn3ncc4ccccc43)cc1C(c1ccccc1Cl)=NC2	0.02 mg/kg	–
Cc1nnc2n1-c1cc(C#CCN3C(=O)c4ccccc4C3=O)ccc1C(c1ccccc1F)=NC2	–	IC50 (Canis familiaris): Not Active
Cc1nnc2n1-c1sc(C#CCn3c(=O)c4ccccc4c4ccccc43)cc1C(c1ccccc1Cl)=NC2O (configuration not stated)	0.07 mg/kg	–
CCCCC/C(=C\C=C\C(=O)N[C@H](C)CCCc1cccnc1)c1ccc(OC)cc1	4 mg/kg	IC50 [7]: 0.04 µM
Cc1nnc2n1-c1sc(C#CCN3C(=O)COc4cc(F)ccc43)cc1C(c1ccccc1Cl)=NC2	0.02 mg/kg	–
Cc1nnc2n1-c1sc(C#CCn3c4c(c5ccccc53)CCCC4)cc1C(c1ccccc1Cl)=NC2	–	inhibition in vivo at 0.03 mg/kg (Cavia porcellus [3]): 75%
Cc1nnc2n1-c1ccc(C#CCN3C(=O)c4cccc5cccc(c45)C3=O)cc1C(c1ccccc1Cl)=NC2	0.6 mg/kg	–
Cc1nnc2n1-c1sc(C#CCOc3ccccc3)cc1C(c1ccccc1Cl)=NC2	0.1 mg/kg	–
Cc1nnc2n1-c1ccc(C#CCN3C(=O)CSc4ccccc43)cc1C(c1ccccc1F)=NC2	0.3 mg/kg	–
